Data on 24 molecules can be found in ChEMBL document CHEMBL5113516, “2-(Fluoromethoxy)-4'-(S-methanesulfonimidoyl)-1,1'-biphenyl (UCM-1306), an Orally Bioavailable Positive Allosteric Modulator of the Human Dopamine D1 Receptor for Parkinson's Disease” (J Med Chem, 2022).

Activity calls are given as the source filed them. No cut-off for these calls is given here.

For data set [1], the target named is D(1A) dopamine receptor (Homo sapiens) (UniProt P21728). In words: Positive allosteric modulation of D1R expressed in human SK-N-MC cells assessed as potentiation of DA-induced cAMP production pretreated with compound for 15 mins followed by dopamine addition measured after 15 mins by HTRF assay relative to control. The note with it: dose 0.1-10 µM, time 30.0 min. It counts as functional, cell-based. The method, boiled down: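 Human SK-N-MC neuroblastoma cells with endogenous D1R, seeded at 1×10^4 cells/well in Opti-MEM with 500 μM IBMX. Preincubated with 10 μM compound for 15 min at 25 °C, then dopamine concentration–response for 15 min at 25 °C. Lysed and cAMP read by HTRF. Change in dopamine Emax used; >20% potentiation taken as a potential PAM.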
Chain of D(1A) dopamine receptor (Homo sapiens) (P21728 whole entry): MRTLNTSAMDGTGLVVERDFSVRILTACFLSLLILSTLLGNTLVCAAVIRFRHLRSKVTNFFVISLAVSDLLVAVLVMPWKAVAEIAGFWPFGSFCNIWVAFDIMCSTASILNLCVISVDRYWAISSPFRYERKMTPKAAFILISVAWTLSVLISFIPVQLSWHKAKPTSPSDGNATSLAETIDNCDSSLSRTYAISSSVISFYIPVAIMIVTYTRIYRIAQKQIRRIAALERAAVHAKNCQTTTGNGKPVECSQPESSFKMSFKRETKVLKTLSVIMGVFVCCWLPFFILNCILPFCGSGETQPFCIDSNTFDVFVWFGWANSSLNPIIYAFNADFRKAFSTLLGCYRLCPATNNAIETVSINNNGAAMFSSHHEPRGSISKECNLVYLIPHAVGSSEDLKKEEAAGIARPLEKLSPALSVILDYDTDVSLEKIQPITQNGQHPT

Data set [2] relates to Mus musculus. In words: Anti-parkinson activity in reserpine induced C57BL/6 mouse model assessed as decrease in locomotion at 100 to 400 mg/kg, ip measured for 60 mins. Type of data set: functional, organism-based. The settings on record: dose 100-400 mg/kg. The method, boiled down:
(§1)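 Male C57BL/6 mice (22–25 g), n = 10/group, given reserpine 2.5 mg/kg sc (DMSO/saline). 20 h later dosed with vehicle or 30 mg/kg po (5% NMP + 5% solutol HS-15 + 90% saline), and/or L-DOPA 100 or 400 mg/kg ip plus carbidopa 100 mg/kg ip 30 min before recording. Placed in cage 15 min after the po dose. Total distance travelled over 60 min by video tracking.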

Data set [3] deals with Mus musculus. In words: Anti-parkinson activity in reserpine induced C57BL/6 mouse model assessed as decrease in locomotion at 30 mg/kg, po measured for 60 mins. Type of data set: functional, organism-based. The method, boiled down:
as §1

The subject of data set [4] is Mus musculus. In words: Cognitive enhancing effect in C57BL/6J mouse assessed as ratio of novel to familiar at 1 mg/kg, ip by novel object recognition test. The settings on record: time 24-96 hrs. It counts as functional, organism-based. The method, boiled down: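 Three-month-old male C57BL/6J mice, 8 per condition. After 5 min habituation to an empty 40 cm open field, given 1 mg/kg ip or vehicle (0.9% NaCl). 20 min later, 10 min acquisition with two identical objects. Later 10 min test sessions at 24 and 96 h. Nose/forepaw exploration scored. Discrimination ratio = (novel − familiar)/total exploration time.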

Data set [5] is described as follows: Ratio of drug concentration in brain to plasma in BALB/c mouse plasma at 5 mg/kg, po administered as single dose measured 0.5 to 4 hrs. Type of data set: ADME, organism-based. The settings on record: time 0.5-4 hrs. The method, boiled down: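 Male BALB/c mice given a single oral dose of 5 mg/kg. Plasma, brain and CSF levels measured over time. Brain-to-plasma concentration ratios calculated between 0.5 and 4 h.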

A short description of data set [6]: Toxicity in cocaine-induced hyperactive C57BL/6 mouse model assessed as hyperlocomotion at 1 mg/kg, ip pretreated for 15 mins followed by cocaine addition measured after 15 mins. Type of data set: organism-based. The note with it: in vivo, 0.5 h, time 30 min. The method, boiled down: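 Three-month-old male C57BL/6J mice, 8 per group, habituated to injections for 5 days. Given 1 mg/kg ip in sterile saline (20 mL/kg) 15 min before cocaine 20 mg/kg sc. Placed in a 50 cm open field 5 min after cocaine. Horizontal locomotion (total distance, cm) video-tracked in 2 min blocks over 30 min.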

[7] abbreviates: filed as positive allosteric modulator.

As a reminder, the Emax is the greatest response seen or fitted, relative to the assay's reference. With `CCS(=N)(=O)c1ccc(-c2ccccc2OCF)cc1` (centres undefined), the Emax in data set [1] (setting [7]) stood at 54%.

With `O=Cc1ccc(-c2ccccc2SC(F)F)cc1`, the maximum response (Emax) in data set [1] (setting [7]) worked out at 44%.

`O=Cc1ccc(-c2ccc(OC(F)F)cc2)cc1`: the Emax in data set [1] was 35%.

In the case of `O=Cc1ccc(-c2ccccc2SCF)cc1`, the Emax in data set [1] was determined as 14%.

As for `N[C@@H](Cc1ccc(O)c(O)c1)C(=O)O`, in the data set with Mus musculus [2], the outcome was Active.

For `O=Cc1ccc(-c2cccc(OC(F)F)c2)cc1`, the Emax in data set [1] is 37%.

`O=Cc1ccc(-c2cccc(OCF)c2)cc1`: in data set [1], the Emax came out at 25%.

Take `CS(=N)(=O)c1ccc(-c2ccccc2OCF)c(Cl)c1` (centres undefined): in data set [1], the Emax is 20%.

As to `CS(=N)(=O)c1ccc(-c2ncccc2OCF)cc1` (centres undefined), the Emax in data set [1] stood at 1%.

Regarding `NS(=O)(=O)c1ccc(-c2ccccc2OCF)cc1`, in data set [1], the Emax was 31%.

Turning to `O=Cc1cccc(-c2ccccc2OCF)c1`, in data set [1], the Emax was determined as 23%.

With `NC(=O)c1ccc(-c2ccccc2OCF)cc1`, the maximal effect (Emax) in data set [1] amounted to 16%.

As to `CC(=O)c1ccc(-c2ccccc2OCF)cc1`, the Emax in data set [1] is 11%.

Turning to `C[S+]([O-])c1ccc(-c2ccccc2OCF)cc1` (racemic), the Emax in data set [1] (setting [7]) came out at 60%.

As for `CS(=N)(=O)c1ccc(-c2ccccc2OCF)cc1Cl` (centres undefined), the Emax in data set [1] was 12%.

Take `CN=S(C)(=O)c1ccc(-c2ccccc2OCF)cc1` (centres undefined): the Emax in data set [1] was found to be 30%.

As to `COC(=O)c1ccc(-c2ccccc2OCF)cc1`, the Emax in data set [1] is 28%.

Broadly, the Kp is tissue or fluid exposure divided by exposure in the circulation. Take `CS(=N)(=O)c1ccc(-c2ccccc2OCF)cc1` (racemic): the outcome with Mus musculus [3], with Mus musculus [4] and in the data set on Mus musculus [2] was Active. The concentration ratio (Kp) in data set [5] stood at 0.55. Further, the Emax in data set [1] (setting [7]) came out at 55%. In data set [6], the Activity result is reported as “Non-Toxic”.

Consider `O=C(O)c1ccc(-c2ccccc2OCF)cc1`, for which the Emax in data set [1] was determined as 7%.

Turning to `O=Cc1ccc(-c2ccc(OCF)cc2)cc1`, the Emax in data set [1] was found to be 29%.

Take `CC[S+]([O-])c1ccc(-c2ccccc2OCF)cc1` (centres undefined): the Emax in data set [1] turned out to be 16%.

For the molecule `O=Cc1cccc(-c2ccccc2OC(F)F)c1`, the Emax in data set [1] was found to be 12%.

In the case of `O=Cc1ccc(-c2ccccc2OC(F)F)cc1`, the maximum response (Emax) in data set [1] (setting [7]) came out at 45%.

As for `CNS(=O)(=O)c1ccc(-c2ccccc2OCF)cc1`, the Emax in data set [1] is 38%.
